ChEMBL document CHEMBL1153413, “Pyranonaphthoquinone lactones: a new class of AKT selective kinase inhibitors alkylate a regulatory loop cysteine” (J Med Chem, 2009)
The source made the active and inactive calls. The calls are words filed in the database; no cut-off is given here.

What was measured:
[1] = biological target: T1, RAC-alpha serine/threonine-protein kinase (Homo sapiens, UniProt P31749); assay: Inhibition of AKT at < 10 uM
[2] = Cytotoxicity against human MDA468 cells expressing AKT; assay type: functional, cell-based, MDA-MB-468
[3] = biological target: T1, RAC-alpha serine/threonine-protein kinase; assay: Inhibition of AKT
[4] = biological target: Tyrosine-protein kinase Lck (Homo sapiens) (UniProt P06239); assay: Inhibition of LCK at 1 uM
Outline: (§1)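 Single-concentration (1 µM) selectivity screen run as an outsourced commercial panel of 45 kinases.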

[5] = biological target: RAC-beta serine/threonine-protein kinase (Homo sapiens) (UniProt P31751); assay: Inhibition of AKT2 at 1 uM; outline: as §1
[6] = biological target: Tyrosine-protein kinase Yes (Homo sapiens) (UniProt P07947); assay: Inhibition of YES1 at 1 uM; outline: as §1
[7] = biological target: cAMP-dependent protein kinase catalytic subunit alpha (Homo sapiens) (UniProt P17612); assay: Inhibition of PRKACA at 1 uM; outline: as §1
[8] = biological target: Tyrosine-protein kinase ABL1 (Homo sapiens) (UniProt P00519); assay: Inhibition of ABL1 at 1 uM; outline: as §1
[9] = biological target: Macrophage colony-stimulating factor 1 receptor (Homo sapiens) (UniProt P07333); assay: Inhibition of CSF1R at 1 uM; outline: as §1
[10] = biological target: Rho-associated protein kinase 1 (Homo sapiens) (UniProt Q13464); assay: Inhibition of ROCK1 at 1 uM; outline: as §1
[11] = biological target: Dual specificity mitogen-activated protein kinase kinase 1 (Homo sapiens) (UniProt Q02750); assay: Inhibition of MAP2K1 at 1 uM; outline: as §1
[12] = biological target: Tyrosine-protein kinase Fyn (Homo sapiens) (UniProt P06241); assay: Inhibition of FYN at 1 uM; outline: as §1
[13] = biological target: Platelet-derived growth factor receptor beta (Homo sapiens) (UniProt P09619); assay: Inhibition of PDGFRB at 1 uM; outline: as §1
[14] = biological target: RAC-alpha serine/threonine-protein kinase (Homo sapiens, UniProt P31749, C310A); assay: Inhibition of AKT C310A mutant
[15] = biological target: Cyclin-dependent kinase 1/cyclin B1 (Homo sapiens) (UniProt P06493+P14635); assay: Inhibition of CDK1/cyclin B at 1 uM; assay type: protein-complex assay; outline: as §1
[16] = biological target: Focal adhesion kinase 1 (Homo sapiens) (UniProt Q05397); assay: Inhibition of PTK2 at 1 uM; outline: as §1
[17] = biological target: Receptor-type tyrosine-protein kinase FLT3 (Homo sapiens) (UniProt P36888); assay: Inhibition of FLT3 at 1 uM; outline: as §1
[18] = biological target: Tyrosine-protein kinase CSK (Homo sapiens) (UniProt P41240); assay: Inhibition of CSK at 1 uM; outline: as §1
[19] = biological target: Protein kinase C theta type (Homo sapiens) (UniProt Q04759); assay: Inhibition of PRKCQ at 1 uM; outline: as §1
[20] = biological target: Mitogen-activated protein kinase kinase kinase kinase 5 (Homo sapiens) (UniProt Q9Y4K4); assay: Inhibition of MAP4K5 at 1 uM; outline: as §1
[21] = biological target: Insulin-like growth factor 1 receptor (Homo sapiens) (UniProt P08069); assay: Inhibition of IGF1R at 1 uM; outline: as §1
[22] = biological target: Platelet-derived growth factor receptor alpha (Homo sapiens) (UniProt P16234); assay: Inhibition of PDGFRA at 1 uM; outline: as §1
[23] = biological target: Inhibitor of nuclear factor kappa-B kinase subunit beta (Homo sapiens) (UniProt O14920); assay: Inhibition of IKBKB at 1 uM; outline: as §1
[24] = biological target: Mitogen-activated protein kinase 1 (Homo sapiens) (UniProt P28482); assay: Inhibition of MAPK1 at 1 uM; outline: as §1
[25] = biological target: Mitogen-activated protein kinase 3 (Homo sapiens) (UniProt P27361); assay: Inhibition of MAPK3 at 1 uM; outline: as §1
[26] = biological target: Serine/threonine-protein kinase PLK1 (Homo sapiens) (UniProt P53350); assay: Inhibition of PLK1 at 1 uM; outline: as §1
[27] = biological target: Tyrosine-protein kinase Lyn (Homo sapiens) (UniProt P07948); assay: Inhibition of LYN A at 1 uM; outline: as §1
[28] = biological target: Vascular endothelial growth factor receptor 1 (Homo sapiens) (UniProt P17948); assay: Inhibition of FLT1 at 1 uM; outline: as §1
[29] = biological target: Aurora kinase A (Homo sapiens) (UniProt O14965); assay: Inhibition of STK6 at 1 uM; outline: as §1
[30] = biological target: Proto-oncogene tyrosine-protein kinase Src (Homo sapiens) (UniProt P12931); assay: Inhibition of SRC at 1 uM; outline: as §1
[31] = biological target: T1, RAC-alpha serine/threonine-protein kinase; assay: Inhibition of AKT1 at 1 uM; outline: as §1
[32] = biological target: Tyrosine-protein kinase SYK (Homo sapiens) (UniProt P43405); assay: Inhibition of SYK at 1 uM; outline: as §1
[33] = biological target: Tyrosine-protein kinase BTK (Homo sapiens) (UniProt Q06187); assay: Inhibition of BTK at 1 uM; outline: as §1
[34] = tested on: RAC-alpha serine/threonine-protein kinase (Homo sapiens), P31749 [C296A,C310A]; assay: Inhibition of AKT C296A/C310A mutant up to 40 uM
[35] = biological target: Serine/threonine-protein kinase Nek2 (Homo sapiens) (UniProt P51955); assay: Inhibition of NEK2 at 1 uM; outline: as §1
[36] = biological target: RAC-alpha serine/threonine-protein kinase (Homo sapiens, UniProt P31749, C296A); assay: Inhibition of AKT C296A mutant
[37] = biological target: Ribosomal protein S6 kinase beta-1 (Homo sapiens) (UniProt P23443); assay: Inhibition of RPS6KB1 at 1 uM; outline: as §1
[38] = biological target: Hepatocyte growth factor receptor (Homo sapiens) (UniProt P08581); assay: Inhibition of MET at 1 uM; outline: as §1
[39] = biological target: Cyclin-dependent kinase 2 (Homo sapiens) (UniProt P24941); assay: Inhibition of CDK2/cyclin A at 1 uM; outline: as §1
[40] = biological target: Fibroblast growth factor receptor 1 (Homo sapiens) (UniProt P11362); assay: Inhibition of FGFR1 at 1 uM; outline: as §1
[41] = biological target: Ephrin type-A receptor 1 (Homo sapiens) (UniProt P21709); assay: Inhibition of EPHA1 at 1 uM; outline: as §1
[42] = biological target: Vascular endothelial growth factor receptor 2 (Homo sapiens) (UniProt P35968); assay: Inhibition of KDR at 1 uM; outline: as §1
[43] = biological target: Insulin receptor (Homo sapiens) (UniProt P06213); assay: Inhibition of INSR at 1 uM; outline: as §1
[44] = biological target: High affinity nerve growth factor receptor (Homo sapiens) (UniProt P04629); assay: Inhibition of NTRK1 at 1 uM; outline: as §1
[45] = biological target: Mitogen-activated protein kinase 14 (Homo sapiens) (UniProt Q16539); assay: Inhibition of MAPK14 at 1 uM; outline: as §1
[46] = biological target: Receptor tyrosine-protein kinase erbB-4 (Homo sapiens) (UniProt Q15303); assay: Inhibition of ERBB4 at 1 uM; outline: as §1
[47] = biological target: Serine/threonine-protein kinase Sgk1 (Homo sapiens) (UniProt O00141); assay: Inhibition of SGK at 1 uM; outline: as §1
[48] = biological target: Serine/threonine-protein kinase Chk1 (Homo sapiens) (UniProt O14757); assay: Inhibition of CHEK1 at 1 uM; outline: as §1
[49] = biological target: Epidermal growth factor receptor (Homo sapiens) (UniProt P00533); assay: Inhibition of EGFR at 1 uM; outline: as §1
[50] = biological target: Protein kinase C alpha type (Homo sapiens) (UniProt P17252); assay: Inhibition of PRKCA at 1 uM; outline: as §1

T1 sequence (P31749 whole entry): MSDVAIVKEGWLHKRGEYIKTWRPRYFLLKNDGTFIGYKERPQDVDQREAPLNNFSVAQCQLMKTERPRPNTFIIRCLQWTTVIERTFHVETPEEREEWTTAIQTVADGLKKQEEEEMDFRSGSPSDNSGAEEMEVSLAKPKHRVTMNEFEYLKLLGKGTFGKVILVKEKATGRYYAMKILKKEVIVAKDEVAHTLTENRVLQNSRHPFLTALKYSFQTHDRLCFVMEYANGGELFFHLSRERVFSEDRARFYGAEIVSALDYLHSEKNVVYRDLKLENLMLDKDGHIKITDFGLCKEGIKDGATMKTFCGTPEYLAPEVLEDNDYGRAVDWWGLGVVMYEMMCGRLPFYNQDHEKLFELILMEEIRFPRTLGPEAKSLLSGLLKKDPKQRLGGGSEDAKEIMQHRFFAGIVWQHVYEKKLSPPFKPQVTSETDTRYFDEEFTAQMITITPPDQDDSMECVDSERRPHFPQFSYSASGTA
Chain of Inhibitor of nuclear factor kappa-B kinase subunit beta (Homo sapiens) (O14920 whole entry): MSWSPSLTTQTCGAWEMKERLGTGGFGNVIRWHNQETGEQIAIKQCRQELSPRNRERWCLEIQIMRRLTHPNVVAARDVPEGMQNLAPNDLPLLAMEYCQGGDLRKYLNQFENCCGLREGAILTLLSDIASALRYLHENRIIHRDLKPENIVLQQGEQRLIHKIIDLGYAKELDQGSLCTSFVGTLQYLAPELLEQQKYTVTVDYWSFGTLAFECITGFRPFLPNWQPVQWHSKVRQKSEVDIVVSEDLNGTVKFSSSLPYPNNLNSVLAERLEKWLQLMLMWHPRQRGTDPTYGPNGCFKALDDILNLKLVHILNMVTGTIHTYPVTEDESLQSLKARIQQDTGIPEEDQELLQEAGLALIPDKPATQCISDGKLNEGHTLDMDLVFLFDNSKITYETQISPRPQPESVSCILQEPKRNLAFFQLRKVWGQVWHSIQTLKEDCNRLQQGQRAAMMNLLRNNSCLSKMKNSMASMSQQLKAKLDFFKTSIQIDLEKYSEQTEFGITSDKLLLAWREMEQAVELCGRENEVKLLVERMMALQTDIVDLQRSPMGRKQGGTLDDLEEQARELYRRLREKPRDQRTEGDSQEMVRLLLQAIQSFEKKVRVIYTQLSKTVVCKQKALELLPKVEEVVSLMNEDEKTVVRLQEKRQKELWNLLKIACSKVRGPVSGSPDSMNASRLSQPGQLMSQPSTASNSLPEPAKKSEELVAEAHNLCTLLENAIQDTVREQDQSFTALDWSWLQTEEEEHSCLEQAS
Chain of Ephrin type-A receptor 1 (Homo sapiens) (P21709 whole entry): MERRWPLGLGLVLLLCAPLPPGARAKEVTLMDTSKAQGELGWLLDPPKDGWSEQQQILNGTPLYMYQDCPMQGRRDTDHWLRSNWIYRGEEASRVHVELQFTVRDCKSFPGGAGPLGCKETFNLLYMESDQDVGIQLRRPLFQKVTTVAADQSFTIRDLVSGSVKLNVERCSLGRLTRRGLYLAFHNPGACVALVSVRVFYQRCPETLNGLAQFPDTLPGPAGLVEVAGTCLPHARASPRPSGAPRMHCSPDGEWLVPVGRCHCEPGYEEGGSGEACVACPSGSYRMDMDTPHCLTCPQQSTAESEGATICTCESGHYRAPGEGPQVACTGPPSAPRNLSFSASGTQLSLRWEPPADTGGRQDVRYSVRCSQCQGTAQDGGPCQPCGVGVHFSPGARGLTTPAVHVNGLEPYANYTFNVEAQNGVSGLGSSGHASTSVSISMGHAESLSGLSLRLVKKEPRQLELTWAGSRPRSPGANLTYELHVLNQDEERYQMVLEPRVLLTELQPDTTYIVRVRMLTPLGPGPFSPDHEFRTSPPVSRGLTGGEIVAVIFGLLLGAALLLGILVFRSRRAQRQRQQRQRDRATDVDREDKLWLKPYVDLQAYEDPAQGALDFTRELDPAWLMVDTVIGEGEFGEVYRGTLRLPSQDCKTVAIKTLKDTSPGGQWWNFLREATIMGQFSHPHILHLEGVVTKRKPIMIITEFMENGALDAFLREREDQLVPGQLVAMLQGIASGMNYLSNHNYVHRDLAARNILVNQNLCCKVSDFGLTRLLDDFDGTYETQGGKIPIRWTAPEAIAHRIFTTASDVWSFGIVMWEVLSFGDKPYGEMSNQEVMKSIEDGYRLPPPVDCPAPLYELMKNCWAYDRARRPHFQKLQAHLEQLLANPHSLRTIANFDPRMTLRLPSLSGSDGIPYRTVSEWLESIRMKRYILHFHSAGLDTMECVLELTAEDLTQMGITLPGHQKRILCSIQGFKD
Chain of Tyrosine-protein kinase CSK (Homo sapiens) (P41240 2-450 limits assumed): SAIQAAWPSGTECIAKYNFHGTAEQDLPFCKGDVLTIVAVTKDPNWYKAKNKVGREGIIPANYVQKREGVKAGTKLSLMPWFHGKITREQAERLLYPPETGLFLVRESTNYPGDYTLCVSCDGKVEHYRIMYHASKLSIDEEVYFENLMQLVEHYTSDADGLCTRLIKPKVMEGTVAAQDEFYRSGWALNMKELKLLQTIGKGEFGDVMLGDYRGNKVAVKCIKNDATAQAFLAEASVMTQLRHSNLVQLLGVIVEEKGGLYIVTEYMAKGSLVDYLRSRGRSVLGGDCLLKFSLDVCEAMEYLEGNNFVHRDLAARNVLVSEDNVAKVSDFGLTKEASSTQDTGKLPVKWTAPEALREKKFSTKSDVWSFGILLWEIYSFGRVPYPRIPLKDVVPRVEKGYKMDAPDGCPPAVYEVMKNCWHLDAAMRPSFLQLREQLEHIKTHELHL
Chain of RAC-alpha serine/threonine-protein kinase (Homo sapiens, UniProt P31749, C296A) (P31749 whole entry C296A): as the sequence (P31749 whole entry) above, with C296A counted along it
Chain of Insulin-like growth factor 1 receptor (Homo sapiens) (P08069 31-736 limits assumed): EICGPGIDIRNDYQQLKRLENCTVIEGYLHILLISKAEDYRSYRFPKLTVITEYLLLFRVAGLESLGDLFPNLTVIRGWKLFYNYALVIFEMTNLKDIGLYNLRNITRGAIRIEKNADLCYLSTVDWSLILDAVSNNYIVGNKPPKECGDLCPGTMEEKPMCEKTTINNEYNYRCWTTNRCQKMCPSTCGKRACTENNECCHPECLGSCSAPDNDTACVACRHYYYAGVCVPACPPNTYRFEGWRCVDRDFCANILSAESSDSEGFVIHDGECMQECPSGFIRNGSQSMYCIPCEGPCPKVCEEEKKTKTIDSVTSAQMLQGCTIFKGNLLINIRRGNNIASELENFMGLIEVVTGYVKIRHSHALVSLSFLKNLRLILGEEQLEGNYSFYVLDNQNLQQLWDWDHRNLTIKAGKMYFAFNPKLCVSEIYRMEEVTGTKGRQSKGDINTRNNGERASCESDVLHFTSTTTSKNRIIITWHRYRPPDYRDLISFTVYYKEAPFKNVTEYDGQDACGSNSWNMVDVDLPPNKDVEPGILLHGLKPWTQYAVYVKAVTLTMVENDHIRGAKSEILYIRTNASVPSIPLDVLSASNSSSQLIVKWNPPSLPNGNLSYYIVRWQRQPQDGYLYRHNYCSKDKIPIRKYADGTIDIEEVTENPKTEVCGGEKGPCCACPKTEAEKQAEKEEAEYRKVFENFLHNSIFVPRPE
Chain of Insulin-like growth factor 1 receptor (Homo sapiens) (P08069 741-1367 limits assumed): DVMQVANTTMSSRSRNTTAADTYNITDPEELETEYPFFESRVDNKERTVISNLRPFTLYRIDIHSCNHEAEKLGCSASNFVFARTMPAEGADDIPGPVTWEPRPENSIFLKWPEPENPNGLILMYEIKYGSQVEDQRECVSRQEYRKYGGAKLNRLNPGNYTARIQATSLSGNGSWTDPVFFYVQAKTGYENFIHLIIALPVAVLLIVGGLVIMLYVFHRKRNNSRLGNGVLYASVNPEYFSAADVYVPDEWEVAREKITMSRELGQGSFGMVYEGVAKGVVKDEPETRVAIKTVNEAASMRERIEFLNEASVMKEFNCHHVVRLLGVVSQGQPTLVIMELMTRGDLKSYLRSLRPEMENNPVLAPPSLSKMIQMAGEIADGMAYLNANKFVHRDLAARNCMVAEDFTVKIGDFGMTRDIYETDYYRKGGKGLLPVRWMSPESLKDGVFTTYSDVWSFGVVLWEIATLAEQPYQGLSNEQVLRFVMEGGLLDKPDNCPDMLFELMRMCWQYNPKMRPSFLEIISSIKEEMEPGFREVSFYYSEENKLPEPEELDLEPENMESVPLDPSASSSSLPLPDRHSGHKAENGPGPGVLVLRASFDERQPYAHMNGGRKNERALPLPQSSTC
Chain of Receptor-type tyrosine-protein kinase FLT3 (Homo sapiens) (P36888 whole entry): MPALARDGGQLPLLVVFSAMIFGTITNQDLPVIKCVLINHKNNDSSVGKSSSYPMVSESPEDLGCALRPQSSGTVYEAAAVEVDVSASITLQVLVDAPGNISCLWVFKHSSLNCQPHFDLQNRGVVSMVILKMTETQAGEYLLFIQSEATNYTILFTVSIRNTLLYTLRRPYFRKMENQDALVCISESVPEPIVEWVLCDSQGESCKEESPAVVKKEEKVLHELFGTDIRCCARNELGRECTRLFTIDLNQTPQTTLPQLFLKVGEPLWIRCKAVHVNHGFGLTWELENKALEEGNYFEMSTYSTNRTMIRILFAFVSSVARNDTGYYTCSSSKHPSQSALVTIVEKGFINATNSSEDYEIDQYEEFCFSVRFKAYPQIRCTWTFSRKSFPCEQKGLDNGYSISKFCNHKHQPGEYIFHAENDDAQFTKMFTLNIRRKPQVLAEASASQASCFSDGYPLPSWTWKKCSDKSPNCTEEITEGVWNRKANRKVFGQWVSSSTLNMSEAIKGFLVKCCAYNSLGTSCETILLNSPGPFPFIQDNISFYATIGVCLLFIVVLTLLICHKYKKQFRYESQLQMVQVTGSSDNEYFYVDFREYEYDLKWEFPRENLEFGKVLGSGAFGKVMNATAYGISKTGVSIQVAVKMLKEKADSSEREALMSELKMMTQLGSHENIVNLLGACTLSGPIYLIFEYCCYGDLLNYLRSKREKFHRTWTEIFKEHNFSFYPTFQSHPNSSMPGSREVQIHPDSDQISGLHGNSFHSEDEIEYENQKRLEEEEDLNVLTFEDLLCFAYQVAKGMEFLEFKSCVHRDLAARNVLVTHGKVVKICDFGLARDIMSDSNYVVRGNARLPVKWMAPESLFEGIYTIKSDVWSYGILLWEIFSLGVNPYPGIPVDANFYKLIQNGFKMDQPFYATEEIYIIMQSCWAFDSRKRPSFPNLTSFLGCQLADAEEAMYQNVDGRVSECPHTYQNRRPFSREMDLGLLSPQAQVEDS

CCC[C@@H]1O[C@H](CC(=O)OCC)CC2=C1C(=O)c1ccccc1C2=O (racemic)
Activity [1]: inactive

CCC[C@H]1O[C@H](CC(=O)OCC)CC2=C1C(=O)c1ccccc1C2=O (racemic)
Activity [1]: inactive

CCOC(=O)C[C@@H]1CC2=C(C(=O)c3ccccc3C2=O)C(C)(C)O1 (racemic)
Activity [1]: inactive

CCOC(=O)C[C@@H]1CC2=C(C(=O)c3ccccc3C2=O)C2(CCCC2)O1 (racemic)
Activity [1]: inactive

CCOC(=O)C[C@@H]1CC2=C(C(=O)c3ccccc3C2=O)[C@@H](COCc2ccccc2)O1 (racemic)
Activity [1]: inactive

CCOC(=O)C[C@@H]1CC2=C(C(=O)c3ccccc3C2=O)[C@H](c2ccc(N)cc2)O1 (racemic)
Activity [1]: inactive

CCOC(=O)C[C@@H]1CC2=C(C(=O)c3ccccc3C2=O)[C@H](c2ccc(O)cc2)O1 (racemic)
Activity [1]: inactive

CCOC(=O)C[C@@H]1CC2=C(C(=O)c3ccccc3C2=O)[C@H](c2cccc(O)c2)O1 (racemic)
Activity [1]: inactive

O=C1C[C@H]2O[C@H](c3ccsc3)C3=C(C(=O)c4ccccc4C3=O)[C@H]2O1 (stereo in doubt; (+))
IC50 ([2]; Homo sapiens, MDA-MB-468): 300 nM | IC50 [3]: 122 nM

CCOC(=O)C[C@@H]1CC2=C(C(=O)c3ccccc3C2=O)[C@@H](c2ccsc2)O1 (stereo in doubt; (+))
Activity [1]: inactive

O=C1C[C@H]2O[C@H](c3ccsc3)C3=C(C(=O)c4ccccc4C3=O)[C@H]2O1 (stereo in doubt; (-))
IC50 ([2]; mda-mb-468): 410 nM | IC50 [3]: 99 nM

CCOC(=O)C[C@@H]1CC2=C(C(=O)c3ccccc3C2=O)[C@@H](c2ccsc2)O1 (stereo in doubt; (-))
Activity [1]: inactive

CCC[C@H]1O[C@H](CC(=O)O)CC2=C1C(=O)c1c(O)cccc1C2=O [DEOXYFRENOLICIN]
IC50 ([2]; Homo sapiens, MDA-MB-468): 330 nM | IC50 [3]: 424 nM

CCC[C@H]1O[C@@H]2CC(=O)O[C@@H]2C2=C1C(=O)c1c(O)cccc1C2=O [FRENOLICIN B]
IC50 ([2]; Homo sapiens, MDA-MB-468): 60 nM | IC50 [3]: 198 nM

C[C@H]1O[C@@H]2CC(=O)O[C@@H]2C2=C1C(=O)c1c(ccc([C@H]3C[C@@H](N(C)C)[C@H](O)[C@@H](C)O3)c1O)C2=O [LACTOQUINOMYCIN]
inhibition [4]: 0% | inhibition [5]: 99% | inhibition [6]: 14% | inhibition [7]: 0% | inhibition [8]: 0% | inhibition [9]: 6% | inhibition [10]: 1% | inhibition [11]: 0% | inhibition [12]: 17% | inhibition [13]: 32% | IC50 [14]: 38.5 µM | inhibition [15]: 2% | inhibition [16]: 12% | inhibition [17]: 4% | inhibition [18]: 0% | inhibition [19]: 22% | inhibition [20]: 34% | inhibition [21]: 2% | inhibition [22]: 15% | inhibition [23]: 41% | inhibition [24]: 6% | inhibition [25]: 7% | inhibition [26]: 0% | inhibition [27]: 3% | inhibition [28]: 29% | inhibition [29]: 17% | inhibition [30]: 0% | inhibition [31]: 92% | inhibition [32]: 2% | inhibition [33]: 1% | Activity [34]: inactive | inhibition [35]: 0% | IC50 [36]: 30.4 µM | inhibition [37]: 16% | inhibition [38]: 14% | inhibition [39]: 0% | inhibition [40]: 38% | IC50 ([2]; Homo sapiens, MDA-MB-468): 50 nM | inhibition [41]: 8% | inhibition [42]: 21% | inhibition [43]: 1% | IC50 [3]: 149 nM | inhibition [44]: 14% | inhibition [45]: 49% | inhibition [46]: 5% | inhibition [47]: 20% | inhibition [48]: 10% | inhibition [49]: 26% | inhibition [50]: 16%
